Screening data: PubChem BioAssay, several laboratories
The list is not random: actives were taken first. Their share in the collection is about 1.3%.
NR2E3 ag-1 = NR2E3 (human) agonism; Q9Y5X4; GST-NR2E3/biotin-RetCOR TR-FRET, 1536-well; inhibition of corepressor binding, % at 4.78 µM; hit rate 0.12% among 320,000;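 active = percent inhibition above the cutoff of mean plus 3 SD of all tested compounds, set per screening campaign, cut at about 20% in these data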;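 note: 0% = DMSO wells and 100% = biotin wells as full block of FRET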
Target sequence (Q9Y5X4 whole entry, looked up): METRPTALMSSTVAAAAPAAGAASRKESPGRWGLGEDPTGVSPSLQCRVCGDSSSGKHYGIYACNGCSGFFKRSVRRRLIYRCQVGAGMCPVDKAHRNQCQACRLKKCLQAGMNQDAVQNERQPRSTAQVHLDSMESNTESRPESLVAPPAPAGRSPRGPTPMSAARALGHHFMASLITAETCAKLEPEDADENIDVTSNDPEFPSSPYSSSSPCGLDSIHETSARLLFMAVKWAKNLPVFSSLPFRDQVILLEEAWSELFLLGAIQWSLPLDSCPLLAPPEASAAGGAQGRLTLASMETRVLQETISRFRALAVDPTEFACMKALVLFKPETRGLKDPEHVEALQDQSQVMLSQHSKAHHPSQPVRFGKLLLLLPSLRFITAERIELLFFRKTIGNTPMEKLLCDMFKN
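Material: NR2E3–RetCOR corepressor complex / Incubation: Compound–protein incubation for 5 h at 4 °C / Dosing: compound at 4.8 µM, single dose / Detection: time-resolved FRET / Benchmarks: high control biotin, low control 0.6% DMSO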
EP2 modulator = EP2 receptor (human) modulation | P43116 | EP2-expressing cells, cAMP HTRF FRET, PGE2 co-stimulation | induction, % at 25 µM | hit rate 0.83% among 260,000;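 active = compounds whose cAMP rise, as percent of the full-agonist control response, exceeds 60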;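 note: rat C6 glioma line stably carrying human EP2 under a CMV promoter; the protocol text gives 20 µM as final concentration; 100% = response of wells given 1 µM PGE2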
Target sequence (P43116 whole entry, looked up): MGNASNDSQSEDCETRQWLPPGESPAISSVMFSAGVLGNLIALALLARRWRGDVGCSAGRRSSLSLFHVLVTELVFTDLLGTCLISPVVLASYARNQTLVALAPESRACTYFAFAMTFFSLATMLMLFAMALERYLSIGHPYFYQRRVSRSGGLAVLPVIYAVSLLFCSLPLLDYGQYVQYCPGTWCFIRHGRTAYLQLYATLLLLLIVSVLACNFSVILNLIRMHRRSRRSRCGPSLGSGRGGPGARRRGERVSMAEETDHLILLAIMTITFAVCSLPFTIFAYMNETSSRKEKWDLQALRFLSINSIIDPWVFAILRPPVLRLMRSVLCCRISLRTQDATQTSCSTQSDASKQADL
EP2 antag = EP2 receptor (human) inhibition; AID 1422; C6 glioma cells expressing human EP2, cAMP TR-FRET; cells stimulated with saturating PGE2; P43116; hit rate 0.52% among 260,000; inhibition, % at 25 µM;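 active = percent inhibition above 40 after rounding to a whole number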;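 note: rat C6 glioma host cells with rolipram phosphodiesterase inhibitor present; the protocol text gives 20 µM as final concentration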
JMJD2C inh = inhibitors of human GASC-1 (JMJD2C) demethylase; Q9H3R0; GST-JMJD2C(1-420) H3K9me3 demethylation, DELFIA europium; inhibition, % at 2.35 µM; hit rate 0.069% among 330,000; AID 2099;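 active = more than half of a compound's replicate wells show inhibition beyond 50%, single wells judged on their own value; inconclusive = some, but no more than half, of replicates pass 50% inhibition; inactive = no replicate passes 50% inhibition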;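 note: signal counts dimethyl H3K9 product captured on neutravidin plate; 0% = median of DMSO wells and 100% = 0.3 times that DMSO median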
Furin inh = human furin inhibition; P09958; purified furin, fluorogenic substrate cleavage; hit rate 0.061% among 220,000; AID 463115; inhibition, % at 20 µM or 30 µM; in the data active = inhibition above about 25%
NR2E3 ag-2 = agonists of human NR2E3 nuclear receptor; Q9Y5X4; CHO-S Gal4-NCOR/VP16-NR2E3 two-hybrid, luciferase; inhibition of corepressor binding, % at 3.98 µM; hit rate 0.35% among 360,000; AID 602229;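 active = inhibition above the mean of all tested compounds plus 3 SD, cut at about 70% in these data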;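 note: 0% = DMSO with NR2E3 transfected cells and 100% = cells lacking NR2E3 construct; higher means lower luciferase signal from less NR2E3 corepressor binding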
NR2E3 ag conf = NR2E3 agonism confirmed in two-hybrid assay | shares compounds with NR2E3 ag-2 | inhibition, % at 3.98 µM | CHO-S mammalian two-hybrid NR2E3-NCOR, luciferase luminescence | hit rate 51% among 2,300;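 active = average inhibition above a cutoff equal to the mean inhibition of all tested compounds plus one SD, cut at about 70% in these data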;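 note: 0% = DMSO in NR2E3 cells and 100% = DMSO in cells lacking NR2E3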
GAL4-VP16 luc = GAL4-VP16 reporter inhibition in NR2E3 agonist counterscreen. shares compounds with NR2E3 ag-2. CHO-S GAL4-VP16 luciferase reporter, luminescence. inhibition, % at 3.98 µM. hit rate 29% among 2,300. AID 624379;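 active = mean inhibition above a cutoff equal to the average over all tested compounds plus one standard deviation, cut at about 70% in these data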;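 note: luciferase from a UAS reporter driven by GAL4-VP16 transactivation; 0% = DMSO with VP16-transfected cells and 100% = DMSO with cells lacking VP16; higher means less reporter light so more repression of VP16 activity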
Starred values were filed as active, the others as inactive; ? = inconclusive; . = not tested or not shown.

SMILES	NR2E3 ag-1	EP2 modulator	EP2 antag	JMJD2C inh	Furin inh	NR2E3 ag-2	NR2E3 ag conf	GAL4-VP16 luc
N#CC1=C(N)Oc2n[nH]c(-c3cccs3)c2C1c1ccncc1 (stereo unspecified)	0.9	-6.0	6.7	-30.8	-25.7	1.4	.	.
CCC(C)c1ccc(C(C)NC(=S)NC2CCCCC2)cc1 (stereo unspecified)	-0.6	.	.	3.5	.	85.1*	57.2	48.4
CCN1CCN(c2ccc(NC(=O)c3ccc(OC)c(OC)c3)cc2Cl)CC1	.	-59.2	11.1	.	.	.	.	.
CCCCC[C@@H]1C=C(C(=O)O)[C@H](c2ccc(Cl)c(Cl)c2)N1S(=O)(=O)c1ccc(C)cc1	.	.	.	3.4	.	81.4*	71.3*	24.3
COC(=O)Cc1c(C)c2ccc(OC3CCCCC3=O)c(C)c2oc1=O (stereo unspecified)	0.2	.	.	-0.7	.	72.0*	40.0	42.0
Cc1ccc(NNC(=O)C(=O)N2CCCCC2)cc1	1.8	-6.5	3.5	-4.1	-5.8	57.4	37.4	24.2
Cc1ccc(C2(c3ccc(C)cc3)CC2C(=O)Nc2ccc([N+](=O)[O-])cc2O)cc1 (stereo unspecified)	0.2	56.8	3.3	4.6	-19.0	100.2*	99.5*	89.9*
CCN(CC)c1ccc(Nc2nc(N3CCOCC3)c3ccccc3n2)cc1	1.5	-5.5	9.5	-4.1	-15.4	72.5*	74.5*	69.0
COc1ccccc1NC(=O)Nc1nnc(-c2ccco2)s1	3.1	-19.1	.	2.5	0.5	.	.	.
N#CCCCCn1c(-c2cncs2)nc2ccccc21	0.5	1.5	21.3	-5.6	-11.4	-10.3	.	.
Cc1cccc(-c2nnc3sc(-c4ccccc4)nn23)c1	-5.0	54.9	5.9	5.4	-13.1	-18.1	.	.
C=CCc1cccc2cc(C(=O)Nc3ccc(CC(=O)O)cc3)c(=O)oc12	2.3	35.5	4.9	-16.7	-10.2	-25.4	.	.
CCC(c1nnnn1C(C)(C)CC)N(CCc1cccc(C)c1)Cc1cc2cccc(C)c2[nH]c1=O (stereo unspecified)	.	23.6	8.1	.	.	.	.	.
Cc1ccc(CN(CCCn2ccnc2)Cc2cn[nH]c2-c2ccc(Cl)cc2)o1	.	-12.6	7.8	.	.	.	.	.
COc1ccccc1C(=O)Nc1nc2ccccc2s1	1.2	.	.	-6.5	.	66.4	65.3	52.2
O=C(Nc1ccccc1Br)/C(=C\c1ccco1)NC(=O)c1ccccc1	.	20.3	11.6	.	.	.	.	.
CCOC(=O)c1c(NC(=O)c2ccc(N3C(=O)[C@@H]4[C@H](C3=O)[C@H]3C=C[C@@H]4C3)cc2)sc2c1CCCC2	-1.4	38.6	5.4	11.8	-21.2	-26.2	.	.
O=C(CSc1ncccc1-c1nc2ccccc2[nH]1)Nc1ccc(F)c(Cl)c1	.	-76.2	12.2	.	.	.	.	.
O=C(Nc1ccc(OC(F)(F)F)cc1)C1CCCN(S(=O)(=O)c2cccnc2)C1 (stereo unspecified)	1.3	-11.0	11.4	-7.1	-12.6	49.4	-19.1	-12.4
Cc1ccc2cc(C(c3nnnn3C3CCCCC3)N3CCCc4ccccc43)c(=O)[nH]c2c1C (stereo unspecified)	.	16.9	8.4	.	.	.	.	.
Oc1ccccc1N=Nc1nc(-c2ccccc2)c(-c2ccccc2)[nH]1	3.7	-0.5	25.2	-2.6	-10.0	81.5*	68.2	42.6
Cc1nc(-c2ccccn2)nc(N(C)c2ccccc2)c1Cl	0.0	.	.	10.2	.	105.4*	38.7	17.1
O=C(Nc1ccc([N+](=O)[O-])cc1Cl)c1cc(Cl)ccc1O	1.6	-12.0	12.9	.	.	-110.2	.	.
Nc1ncnc2c1ncn2[C@@H]1O[C@H](CO)[C@@H](O)[C@H]1O	-0.2	30.3	13.4	3.2	-21.6	20.0	.	.
Cn1nnnc1Sc1ncnc2scc(-c3cccc(Br)c3)c12	.	.	.	6.2	.	50.7	26.2	45.6
SMILES	NR2E3 ag-1	EP2 modulator	EP2 antag	JMJD2C inh	Furin inh	NR2E3 ag-2	NR2E3 ag conf	GAL4-VP16 luc
COc1cc(CN(CCCN(C)C)Cc2ccco2)cc2c1OCO2	.	15.2	1.0	.	.	.	.	.
Clc1nsnc1N1CCCCC1	.	-33.8	9.1	.	.	.	.	.
CCn1cc(C(=O)Nc2cc(C)cc(C)c2)c(=O)c2ccc(C)nc21	.	30.5	9.0	.	.	.	.	.
CN(Cc1ccc(OC(F)F)cc1)C(=O)c1cccc(S(=O)(=O)N2CCN(Cc3ccccc3)CC2)c1	.	.	.	.	.	91.3*	92.4*	76.2*
CCCn1c(C)cc(C(=O)CN2C(=O)c3ccccc3S2(=O)=O)c1C	.	.	.	.	.	57.8	46.3	19.2
COC(=O)c1cc2nc(-c3ccccc3)cc(C)n2n1	3.4	4.1	11.1	-0.5	-21.2	-29.9	.	.
Nc1nc2cc(Cl)ccc2cc1C(=O)NCCCc1ccccc1	.	.	.	.	.	82.3*	86.6*	78.0*
CCOC(=O)C1CCN(C(=O)C(C)(C)C)CC1	.	21.8	7.6	.	.	.	.	.
Cc1ccc(S(=O)(=O)N2CCN(c3ccnc4cc(Cl)ccc34)CC2)cc1	-0.6	-57.8	4.9	5.6	-11.4	17.9	.	.
Cn1c(-c2ccccc2)c(CCO)c2ccccc21	-0.2	35.5	4.3	4.5	-11.1	-25.6	.	.
COc1cc2ccc(C(C)=NNC(N)=S)cc2cc1OC	.	.	.	.	.	-12.1	.	.
CC(=O)c1ccc(OCc2cc(C(=O)N3CCC(Oc4ccccc4C)CC3)no2)cc1	1.4	.	.	-1.1	.	-59.3	.	.
O=C1CCN(Cc2ccccc2)CCN1CCc1noc(-c2ccccc2)n1	.	-15.1	9.5	.	.	.	.	.
Cn1c(O)c(N=NC(=O)c2ccco2)c2ccccc21	-8.4	-14.0	21.0	-11.6	13.8	-147.1	.	.
Cc1cccc(C)c1NC(=O)C(=O)NCCN1CCOCC1	.	2.6	10.4	.	.	.	.	.
Cc1ccc(OCC(=O)c2cc(C)n(Cc3cccs3)c2C)c([N+](=O)[O-])n1	1.3	-24.9	9.8	2.7	-8.2	84.0*	92.9*	87.7*
CCN(CC)c1nc(-c2ccccn2)nc(-c2ccccc2)c1C#N	4.7	0.5	-0.6	24.6	-18.0	82.6*	47.3	38.9
CCc1cccc(C)c1NC(=O)CN1CCC(c2nc3ccc(Cl)cc3[nH]2)CC1	.	-8.8	2.0	.	.	.	.	.
Cc1nc(C2CCC3C4CCC5=CC(=O)CC[C@]5(C)C4CC[C@]23C)cs1 (stereo partly specified)	3.2	21.4	3.6	8.1	-28.3	.	.	.
CC1CCN(S(=O)(=O)c2ccc(Oc3ccc([N+](=O)[O-])cc3)cc2)CC1	3.0	-21.0	.	-14.1	-8.0	88.1*	91.1*	75.6*
